The results in this text go back to article PMC7114445 (Virus Research, 2015).

Common to all, as to assay: Plaque inhibition test in fcwf-4 cells
The subject of one assay is type I FIPV strain KU-2. The format is cell-based, feline infectious peritonitis virus. The note with it: for Plaque reduction by serial dilutions of peptides: peptide 160, 80 and 40 μM, triplicate. The gist of the method:
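Strain KU-2 plaque assay in fcwf-4 cells. Peptide from a 10 mM DMSO stock was diluted to 100 μM, or to 160, 80 and 40 μM, in medium with 2% FCS and 25 μg/mL DEAE-dextran, with 30 min RT pretreatment; 1% DMSO was the solvent control. Without washing, 10 μL of 8000 pfu/mL virus added, 30 min at 37 °C. Wash, carboxymethyl cellulose overlay, 2 days at 37 °C, crystal violet. % plaque inhibition against virus-alone wells.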

A further assay relates to type I FIPV strain UCD-1. The class given is cell-based, feline infectious peritonitis virus. As to conditions: peptide 100 μM. The gist of the method:
(§1)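 Peptide (10 mM DMSO stock) diluted to 100 μM in medium with 2% FCS and 25 μg/mL DEAE-dextran, then applied to fcwf-4 cells for 30 min at RT. Same-fold DMSO (1%) served as solvent control. Without washing, 10 μL of 8000 pfu/mL virus added for 30 min at 37 °C. Cells washed, overlaid with 2% FCS/1.5% carboxymethyl cellulose for 2 days at 37 °C, formalin-fixed and crystal violet-stained. % plaque inhibition calculated against virus-alone wells.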

For another assay, the system named is type I FIPV strain Black. The class given is cell-based, feline infectious peritonitis virus. As to conditions: peptide 100 μM. The gist of the method:
as §1

Assay [1] has as its system type II FIPV strain 79-1146. The class given is cell-based, feline infectious peritonitis virus. As to conditions: peptide 100 μM. The gist of the method:
as §1

The next assay relates to FHV strain C7301. The format is cell-based, feline herpesvirus. As to conditions: peptide 100 μM, fcwf-4 cells 30 min RT, triplicate. The gist of the method:
as §1

The subject of a further assay is FCV strain F4. The class given is cell-based, feline calicivirus. As to conditions: peptide 100 μM, fcwf-4 cells 30 min RT, triplicate. The gist of the method:
as §1

Where [2] appears, read: fcwf-4 cells 30 min RT, vs 1% DMSO, triplicate.

Some results are limits rather than exact numbers.

For the sequence YHWMNVTLHVVLNDTEKKYD [I-S1-16], in the assay on type I FIPV strain KU-2 (peptide 100 μM), the “Plaque inhibition, type I FIPV strain KU-2” value is ≥ 50%. Besides, the “Plaque reduction by serial dilutions of peptides” value (“Plaque reduction” below) in the assay on type I FIPV strain KU-2 was “dose-dependent”. Besides, the “Plaque inhibition, type I FIPV strain UCD-1” value in the assay with type I FIPV strain UCD-1 (fcwf-4 cells) is listed as ≥ 50%. The “Inhibition of infection by type I FIPV strain UCD-1” value in the assay on type I FIPV strain UCD-1 (setting [2]) is “significantly inhibited”. Further, the “Plaque inhibition, type I FIPV strain Black” value in the assay with type I FIPV strain Black (fcwf-4 cells) is ≥ 50%. The “Inhibition of infection by type I FIPV strain Black” value with type I FIPV strain Black (setting [2]) was “significantly inhibited”. Further, the “Plaque inhibition, type II FIPV strain 79-1146” value in assay [1] (fcwf-4 cells) is “less than 50%”. The “Inhibition of infection by type II FIPV strain 79-1146” value in assay [1] (setting [2]) is “significantly inhibited”. In the assay with FHV strain C7301, the “Inhibitory effect on infection by FHV strain C7301” value is “no inhibitory effects”. Further, the “Inhibitory effect on infection by FCV strain F4” value in the assay with FCV strain F4 is listed as “no inhibitory effects”.
Take LFYKYTSLQGLYTYSNLVEL [I-S1-22]: the “Plaque reduction” value in the assay on type I FIPV strain KU-2 is on record as “dose-dependent”.
As for VNFSISSVEEYGFWTIAYTN [I-S1-8], the “Plaque reduction” value with type I FIPV strain KU-2 is reported as “dose-dependent”.
As to YTDVMVDVNGTAITRLFYCD [I-S1-10], the “Plaque reduction” value in the assay with type I FIPV strain KU-2 is “dose-dependent”.
